# Assay results taken from ChEMBL document CHEMBL4257484, “Membrane-active antimicrobial poly(amino-modified alkyl) β-cyclodextrins synthesized via click reactions” (Medchemcomm, 2018).
# What was measured:
# [1] = Hemolytic activity in rabbit RBC at 2 uM after 20 mins relative to control; assay type: ADME, cell-based, Oryctolagus cuniculus, Erythrocyte; settings: rabbit red blood cells (erythrocytes), read-out: Activity
# In short: (§1)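 Rabbit erythrocytes suspended in 150 mM NaCl/10 mM Hepes-NaOH, pH 7.4, at 0.5% hematocrit (final) and incubated with compound at 37 °C. The table footnote gives 20 min; the methods section gives 30 min. Hemolysis was read as absorbance at 540 nm, with 50 µM lysolecithin defining 100% hemolysis.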
# [2] = Hemolytic activity in rabbit RBC at 5 uM after 20 mins relative to control; assay type: ADME, cell-based, Oryctolagus cuniculus, Erythrocyte; settings: rabbit red blood cells (erythrocytes), read-out: Activity; in short: as §1
# Escherichia coli = assay: Antibacterial activity against drug-sensitive Escherichia coli K-12 W3110 after 20 hrs by liquid microdilution method; assay type: functional; settings: K-12 substr. W3110, 20 h
# In short: (§2)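 Two-fold serial dilutions of compound in Mueller–Hinton broth, inoculated with 1 × 10^4 cells and cultured at 37 °C for 20 h in microtiter wells.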
# Bacillus subtilis = assay: Antibacterial activity against drug-sensitive Bacillus subtilis 168 after 20 hrs by liquid microdilution method; assay type: functional; settings: subsp. subtilis str. 168, 20 h; in short: as §2
# [3] = Hemolytic activity in rabbit RBC at 10 uM after 20 mins relative to control; assay type: ADME, cell-based, Oryctolagus cuniculus, Erythrocyte; settings: rabbit red blood cells (erythrocytes), read-out: Activity; in short: as §1
# [4] = Hemolytic activity in rabbit RBC at 1 uM after 20 mins relative to control; assay type: ADME, cell-based, Oryctolagus cuniculus, Erythrocyte; settings: rabbit red blood cells (erythrocytes), read-out: Activity; in short: as §1
# [5] = Hemolytic activity in rabbit RBC at 20 uM after 20 mins relative to control; assay type: ADME, cell-based, Oryctolagus cuniculus, Erythrocyte; settings: rabbit red blood cells (erythrocytes), read-out: Activity; in short: as §1
# Streptococcus agalactiae = assay: Antibacterial activity against drug-resistant Streptococcus agalactiae B1 after 18 to 20 hrs by agar dilution method; assay type: functional
# In short: (§3)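 Agar dilution per CLSI. Overnight broth cultures were diluted 100-fold, and one loopful (about 10^5 to 10^4 CFU) was spotted onto agar plates containing the CD. Growth was scored after 18–20 h at 37 °C. MIC values are in µM.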
# Staphylococcus aureus [6] = assay: Induction of membrane disruption in methicillin-sensitive Staphylococcus aureus FDA 209P assessed as increase in K+ efflux after 30 mins; assay type: functional; settings: 0.5 h, read-out: ED50 (the source's name)
# In short: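 S. aureus washed twice and suspended at 2 × 10^9 cells per cm3 in 100 mM choline chloride/50 mM Mops-Tris, pH 7.2, then exposed to compound at 37 °C for 30 min. Released K+ was measured in the centrifuged supernatant with a K+-selective electrode. Melittin (10 µM) defined 100% efflux, and ED50 is the concentration giving 50% efflux.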
# Enterococcus faecalis [7] = assay: Antibacterial activity against drug-resistant Enterococcus faecalis MS29030 after 18 to 20 hrs by agar dilution method; assay type: functional; in short: as §3
# Pseudomonas aeruginosa = assay: Antibacterial activity against drug-sensitive Pseudomonas aeruginosa PAO1 after 20 hrs by liquid microdilution method; assay type: functional; settings: PAO1, 20 h; in short: as §2
# Staphylococcus aureus [8] = assay: Antibacterial activity against methicillin-resistant Staphylococcus aureus MS29202 after 18 to 20 hrs by agar dilution method; assay type: functional; in short: as §3
# [9] = Hemolytic activity in rabbit RBC at 50 uM after 20 mins relative to control; assay type: ADME, cell-based, Oryctolagus cuniculus, Erythrocyte; settings: rabbit red blood cells (erythrocytes), read-out: Activity; in short: as §1
# Staphylococcus aureus [10] = assay: Antibacterial activity against Staphylococcus aureus FDA 209P assessed as decrease in cell viability after 30 mins by colony counting method; assay type: functional; settings: 0.5 h
# In short: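 S. aureus washed twice and suspended at 2 × 10^9 cells per cm3 in 100 mM choline chloride/50 mM Mops-Tris, pH 7.2. Exposed to CD at 37 °C for 30 min. An aliquot was diluted in physiological saline, plated on polypeptone/yeast extract/NaCl agar and incubated overnight at 37 °C. Viability was taken from colony counts; LC50 is the concentration giving 50% viability.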
# Salmonella typhimurium = assay: Antibacterial activity against drug-sensitive Salmonella typhimurium LT2 after 20 hrs by liquid microdilution method; assay type: functional, Salmonella enterica subsp. enterica serovar Typhimurium; settings: Salmonella enterica, LT2, 20 h; in short: as §2
# Enterococcus faecalis [11] = assay: Antibacterial activity against vancomycin-resistant Enterococcus faecalis MS29016 after 18 to 20 hrs by agar dilution method; assay type: functional; in short: as §3
# Enterococcus faecium = assay: Antibacterial activity against drug-resistant Enterococcus faecium MS29120 after 18 to 20 hrs by agar dilution method; assay type: functional; in short: as §3
# Staphylococcus aureus [12] = assay: Antibacterial activity against methicillin-sensitive Staphylococcus aureus FDA 209P after 20 hrs by liquid microdilution method; assay type: functional; in short: as §2
# [13] = Lipophilicity, log P of the compound; assay type: physicochemical; settings: octanol/water
SMILES,"hemolysis at 20 min, 2 µM [1]","hemolysis at 20 min, 5 µM [2]",MIC (Escherichia coli),MIC (Bacillus subtilis),"hemolysis at 20 min, 10 µM [3]","hemolysis at 20 min, 1 µM [4]","hemolysis at 20 min, 20 µM [5]",MIC (Streptococcus agalactiae),EC50 (Staphylococcus aureus [6]),MIC (Enterococcus faecalis [7]),MIC (Pseudomonas aeruginosa),MIC (Staphylococcus aureus [8]),"hemolysis at 20 min, 50 µM [9]",LC50 (Staphylococcus aureus [10]),MIC (Salmonella typhimurium),MIC (Enterococcus faecalis [11]),MIC (Enterococcus faecium),MIC (Staphylococcus aureus [12]),logP [13]
CCCCCCNCc1cn(C[C@H]2O[C@@H]3O[C@H]4[C@H](O)[C@@H](O)[C@@H](O[C@H]5[C@H](O)[C@@H](O)[C@@H](O[C@H]6[C@H](O)[C@@H](O)[C@@H](O[C@H]7[C@H](O)[C@@H](O)[C@@H](O[C@H]8[C@H](O)[C@@H](O)[C@@H](O[C@H]9[C@H](O)[C@@H](O)[C@@H](O[C@H]2[C@H](O)[C@H]3O)O[C@@H]9Cn2cc(CNCCCCCC)nn2)O[C@@H]8Cn2cc(CNCCCCCC)nn2)O[C@@H]7Cn2cc(CNCCCCCC)nn2)O[C@@H]6Cn2cc(CNCCCCCC)nn2)O[C@@H]5Cn2cc(CNCCCCCC)nn2)O[C@@H]4Cn2cc(CNCCCCCC)nn2)nn1,4%,7%,5 µM,3 µM,25%,0%,64%,10 µM,15 µM,> 42 µM,10 µM,21 µM,110%,15 µM,10 µM,42 µM,10 µM,3 to 10 µM,-0.06
CCCCNCc1cn(C[C@H]2O[C@@H]3O[C@H]4[C@H](O)[C@@H](O)[C@@H](O[C@H]5[C@H](O)[C@@H](O)[C@@H](O[C@H]6[C@H](O)[C@@H](O)[C@@H](O[C@H]7[C@H](O)[C@@H](O)[C@@H](O[C@H]8[C@H](O)[C@@H](O)[C@@H](O[C@H]9[C@H](O)[C@@H](O)[C@@H](O[C@H]2[C@H](O)[C@H]3O)O[C@@H]9Cn2cc(CNCCCC)nn2)O[C@@H]8Cn2cc(CNCCCC)nn2)O[C@@H]7Cn2cc(CNCCCC)nn2)O[C@@H]6Cn2cc(CNCCCC)nn2)O[C@@H]5Cn2cc(CNCCCC)nn2)O[C@@H]4Cn2cc(CNCCCC)nn2)nn1,0%,0%,> 44 µM,11 µM,0%,0%,0%,> 44 µM,> 50 µM,> 44 µM,> 44 µM,> 44 µM,0%,> 50 µM,> 44 µM,> 44 µM,> 44 µM,11 to 22 µM,-0.9
O[C@@H]1[C@@H](O)[C@H]2O[C@H]3[C@H](O)[C@@H](O)[C@@H](O[C@H]4[C@H](O)[C@@H](O)[C@@H](O[C@H]5[C@H](O)[C@@H](O)[C@@H](O[C@H]6[C@H](O)[C@@H](O)[C@@H](O[C@H]7[C@H](O)[C@@H](O)[C@@H](O[C@H]8[C@H](O)[C@@H](O)[C@@H](O[C@@H]1[C@@H](Cn1cc(CNCC9CCCCC9)nn1)O2)O[C@@H]8Cn1cc(CNCC2CCCCC2)nn1)O[C@@H]7Cn1cc(CNCC2CCCCC2)nn1)O[C@@H]6Cn1cc(CNCC2CCCCC2)nn1)O[C@@H]5Cn1cc(CNCC2CCCCC2)nn1)O[C@@H]4Cn1cc(CNCC2CCCCC2)nn1)O[C@@H]3Cn1cc(CNCC2CCCCC2)nn1,0%,13%,5 µM,3 µM,38%,0%,78%,40 µM,–,> 40 µM,20 µM,40 µM,107%,–,10 µM,40 µM,20 µM,3 to 10 µM,-0.16
CC(C)CCNCc1cn(C[C@H]2O[C@@H]3O[C@H]4[C@H](O)[C@@H](O)[C@@H](O[C@H]5[C@H](O)[C@@H](O)[C@@H](O[C@H]6[C@H](O)[C@@H](O)[C@@H](O[C@H]7[C@H](O)[C@@H](O)[C@@H](O[C@H]8[C@H](O)[C@@H](O)[C@@H](O[C@H]9[C@H](O)[C@@H](O)[C@@H](O[C@H]2[C@H](O)[C@H]3O)O[C@@H]9Cn2cc(CNCCC(C)C)nn2)O[C@@H]8Cn2cc(CNCCC(C)C)nn2)O[C@@H]7Cn2cc(CNCCC(C)C)nn2)O[C@@H]6Cn2cc(CNCCC(C)C)nn2)O[C@@H]5Cn2cc(CNCCC(C)C)nn2)O[C@@H]4Cn2cc(CNCCC(C)C)nn2)nn1,0%,0%,> 43 µM,1 µM,0%,0%,0%,11 µM,–,> 43 µM,> 43 µM,21 µM,0%,–,> 43 µM,> 43 µM,21 µM,3 to 5 µM,-0.57
OC[C@H]1O[C@@H]2O[C@H]3[C@H](O)[C@@H](O)[C@@H](O[C@H]4[C@H](O)[C@@H](O)[C@@H](O[C@H]5[C@H](O)[C@@H](O)[C@@H](O[C@H]6[C@H](O)[C@@H](O)[C@@H](O[C@H]7[C@H](O)[C@@H](O)[C@@H](O[C@H]8[C@H](O)[C@@H](O)[C@@H](O[C@H]1[C@H](O)[C@H]2O)O[C@@H]8CO)O[C@@H]7CO)O[C@@H]6CO)O[C@@H]5CO)O[C@@H]4CO)O[C@@H]3CO [BETADEX],–,–,–,–,–,–,–,–,> 50 µM,–,–,–,–,> 50 µM,–,–,–,–,–
CCCC(C)CCNCc1cn(C[C@H]2O[C@@H]3O[C@H]4[C@H](O)[C@@H](O)[C@@H](O[C@H]5[C@H](O)[C@@H](O)[C@@H](O[C@H]6[C@H](O)[C@@H](O)[C@@H](O[C@H]7[C@H](O)[C@@H](O)[C@@H](O[C@H]8[C@H](O)[C@@H](O)[C@@H](O[C@H]9[C@H](O)[C@@H](O)[C@@H](O[C@H]2[C@H](O)[C@H]3O)O[C@@H]9Cn2cc(CNCCC(C)CCC)nn2)O[C@@H]8Cn2cc(CNCCC(C)CCC)nn2)O[C@@H]7Cn2cc(CNCCC(C)CCC)nn2)O[C@@H]6Cn2cc(CNCCC(C)CCC)nn2)O[C@@H]5Cn2cc(CNCCC(C)CCC)nn2)O[C@@H]4Cn2cc(CNCCC(C)CCC)nn2)nn1 (stereo partly specified),30%,73%,5 µM,10 µM,99%,10%,108%,20 µM,–,> 40 µM,10 µM,40 µM,119%,–,10 µM,40 µM,20 µM,3 to 20 µM,0.27
